Results as given in ChEMBL document CHEMBL3091364, “Benzyloxybenzylammonium chlorides: Simple amine salts that display anticonvulsant activity” (Bioorg Med Chem, 2013).

What was measured:
[1] = biological target: 5-hydroxytryptamine receptor 5A (Homo sapiens) (UniProt P47898); assay: Inhibition of 5-HT5A receptor (unknown origin) at 10 uM relative to control
[2] = biological target: 5-hydroxytryptamine receptor 6 (Homo sapiens) (UniProt P50406); assay: Inhibition of 5-HT6 receptor (unknown origin) at 10 uM relative to control
Chain of 5-hydroxytryptamine receptor 6 (Homo sapiens) (P50406 whole entry): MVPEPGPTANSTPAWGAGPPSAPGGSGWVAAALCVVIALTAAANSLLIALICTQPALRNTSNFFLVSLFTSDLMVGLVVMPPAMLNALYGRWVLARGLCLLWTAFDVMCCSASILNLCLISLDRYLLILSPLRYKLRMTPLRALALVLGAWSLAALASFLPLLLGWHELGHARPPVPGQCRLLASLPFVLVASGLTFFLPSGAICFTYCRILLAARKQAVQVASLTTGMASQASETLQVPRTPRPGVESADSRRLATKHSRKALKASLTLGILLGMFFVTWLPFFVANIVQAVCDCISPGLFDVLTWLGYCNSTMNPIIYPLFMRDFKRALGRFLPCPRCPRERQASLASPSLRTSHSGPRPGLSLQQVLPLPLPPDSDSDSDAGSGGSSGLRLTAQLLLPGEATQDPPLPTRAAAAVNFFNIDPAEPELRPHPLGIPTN

[3] = biological target: Beta-3 adrenergic receptor (Homo sapiens) (UniProt P13945); assay: Inhibition of adrenergic beta-3 receptor (unknown origin) at 10 uM relative to control
Chain of Beta-3 adrenergic receptor (Homo sapiens) (P13945 whole entry, looked up): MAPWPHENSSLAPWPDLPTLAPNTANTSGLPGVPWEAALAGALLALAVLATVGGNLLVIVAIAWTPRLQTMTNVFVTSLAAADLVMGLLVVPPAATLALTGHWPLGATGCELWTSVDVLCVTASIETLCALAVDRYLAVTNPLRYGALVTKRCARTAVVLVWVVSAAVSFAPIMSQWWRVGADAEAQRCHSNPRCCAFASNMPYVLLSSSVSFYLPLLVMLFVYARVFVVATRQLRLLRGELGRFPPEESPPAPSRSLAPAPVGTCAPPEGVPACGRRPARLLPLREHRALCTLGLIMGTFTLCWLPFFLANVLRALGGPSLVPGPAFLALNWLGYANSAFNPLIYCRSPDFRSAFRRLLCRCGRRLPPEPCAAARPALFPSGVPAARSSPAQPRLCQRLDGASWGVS

Rattus norvegicus = assay: Anticonvulsant activity in po dosed albino Sprague-Dawley rat assessed as protection against maximal electroshock-induced seizures measured at 0.25 to 4 hrs; format: functional
How it was run: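 Screened under the NINDS ASP in male albino Carworth Farms No. 1 mice (ip) or male albino Sprague-Dawley rats (ip or po), using MES, 6 Hz (32 mA) and subcutaneous pentylenetetrazol seizure tests. Initial qualitative tests used preset doses (e.g., 30, 50, 100 mg/kg). ED50 values with 95% confidence intervals came from dose–response data collected at the time of peak effect.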

[4] = biological target: Translocator protein (Homo sapiens) (UniProt P30536); assay: Inhibition of PBR (unknown origin) at 10 uM relative to control
Chain of Translocator protein (Homo sapiens) (P30536 whole entry): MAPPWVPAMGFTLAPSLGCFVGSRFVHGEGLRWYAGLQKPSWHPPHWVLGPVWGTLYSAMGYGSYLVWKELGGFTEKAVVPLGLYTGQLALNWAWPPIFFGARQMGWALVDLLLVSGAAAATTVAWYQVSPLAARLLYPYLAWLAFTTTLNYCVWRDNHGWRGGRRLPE

[5] = biological target: T1, Alpha-1B adrenergic receptor (Homo sapiens) (UniProt P35368); assay: Inhibition of adrenergic alpha-1B receptor (unknown origin) at 10 uM relative to control
T1 sequence (whole entry): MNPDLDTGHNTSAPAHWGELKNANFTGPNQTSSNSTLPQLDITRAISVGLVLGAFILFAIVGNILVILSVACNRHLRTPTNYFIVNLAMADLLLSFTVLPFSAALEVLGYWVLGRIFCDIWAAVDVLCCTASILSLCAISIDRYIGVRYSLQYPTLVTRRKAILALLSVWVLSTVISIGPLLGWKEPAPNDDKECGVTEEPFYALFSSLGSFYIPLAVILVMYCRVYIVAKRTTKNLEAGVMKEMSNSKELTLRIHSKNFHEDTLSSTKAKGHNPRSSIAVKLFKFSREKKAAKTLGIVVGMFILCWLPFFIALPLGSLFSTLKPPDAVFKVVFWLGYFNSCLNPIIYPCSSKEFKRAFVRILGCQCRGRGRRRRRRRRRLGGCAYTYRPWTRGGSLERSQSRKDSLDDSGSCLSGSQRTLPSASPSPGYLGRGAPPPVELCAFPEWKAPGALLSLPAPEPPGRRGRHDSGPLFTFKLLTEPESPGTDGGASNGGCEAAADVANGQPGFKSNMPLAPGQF

[6] = biological target: D(3) dopamine receptor (Homo sapiens) (UniProt P35462); assay: Inhibition of dopaminergic D3 receptor (unknown origin) at 10 uM relative to control
Chain of D(3) dopamine receptor (Homo sapiens) (P35462 whole entry): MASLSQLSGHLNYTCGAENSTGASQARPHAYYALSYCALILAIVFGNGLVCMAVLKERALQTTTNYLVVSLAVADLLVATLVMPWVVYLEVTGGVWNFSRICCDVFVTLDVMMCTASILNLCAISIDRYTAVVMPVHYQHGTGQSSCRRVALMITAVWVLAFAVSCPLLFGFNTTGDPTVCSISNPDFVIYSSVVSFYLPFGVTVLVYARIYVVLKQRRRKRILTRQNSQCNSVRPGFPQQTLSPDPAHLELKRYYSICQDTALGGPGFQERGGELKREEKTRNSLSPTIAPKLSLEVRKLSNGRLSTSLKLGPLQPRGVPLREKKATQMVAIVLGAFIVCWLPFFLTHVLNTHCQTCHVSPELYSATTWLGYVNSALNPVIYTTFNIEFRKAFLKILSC

[7] = biological target: Sodium-dependent dopamine transporter (Homo sapiens) (UniProt Q01959); assay: Inhibition of DAT (unknown origin) at 10 uM relative to control
Chain of Sodium-dependent dopamine transporter (Homo sapiens) (Q01959 whole entry): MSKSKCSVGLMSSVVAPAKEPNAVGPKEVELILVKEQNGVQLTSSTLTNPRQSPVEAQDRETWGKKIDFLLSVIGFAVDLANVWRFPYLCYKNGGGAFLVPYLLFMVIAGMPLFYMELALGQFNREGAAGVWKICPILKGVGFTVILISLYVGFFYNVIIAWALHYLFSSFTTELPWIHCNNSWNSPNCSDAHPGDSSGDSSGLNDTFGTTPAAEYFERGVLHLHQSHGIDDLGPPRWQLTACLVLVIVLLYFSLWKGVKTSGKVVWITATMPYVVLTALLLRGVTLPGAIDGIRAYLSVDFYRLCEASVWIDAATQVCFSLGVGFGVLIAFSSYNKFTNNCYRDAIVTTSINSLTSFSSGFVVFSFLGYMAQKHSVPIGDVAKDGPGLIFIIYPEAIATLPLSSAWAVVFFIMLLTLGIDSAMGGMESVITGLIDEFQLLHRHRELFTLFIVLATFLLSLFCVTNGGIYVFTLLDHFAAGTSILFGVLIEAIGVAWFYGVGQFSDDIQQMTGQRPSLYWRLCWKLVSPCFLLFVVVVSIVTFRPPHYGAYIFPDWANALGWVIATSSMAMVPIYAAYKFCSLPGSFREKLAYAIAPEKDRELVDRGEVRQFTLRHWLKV

[8] = biological target: T2, 5-hydroxytryptamine receptor 1A (Homo sapiens) (UniProt P08908); assay: Inhibition of 5-HT1A receptor (unknown origin) at 10 uM relative to control
T2 sequence (whole entry): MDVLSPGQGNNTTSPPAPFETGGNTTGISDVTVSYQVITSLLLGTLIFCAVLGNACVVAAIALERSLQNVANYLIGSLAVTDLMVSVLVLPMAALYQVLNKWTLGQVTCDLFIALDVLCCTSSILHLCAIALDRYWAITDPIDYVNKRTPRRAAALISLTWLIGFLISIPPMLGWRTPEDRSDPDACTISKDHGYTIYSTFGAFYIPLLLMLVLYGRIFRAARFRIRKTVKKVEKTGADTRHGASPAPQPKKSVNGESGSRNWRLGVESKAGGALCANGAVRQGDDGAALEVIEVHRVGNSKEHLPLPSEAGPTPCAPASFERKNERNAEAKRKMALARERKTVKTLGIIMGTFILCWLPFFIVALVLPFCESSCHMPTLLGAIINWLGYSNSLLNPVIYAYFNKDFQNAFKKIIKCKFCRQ

[9] = biological target: T3, D(4) dopamine receptor (Homo sapiens) (UniProt P21917); assay: Inhibition of dopaminergic D4 receptor (unknown origin) at 10 uM relative to control
T3 sequence (whole entry): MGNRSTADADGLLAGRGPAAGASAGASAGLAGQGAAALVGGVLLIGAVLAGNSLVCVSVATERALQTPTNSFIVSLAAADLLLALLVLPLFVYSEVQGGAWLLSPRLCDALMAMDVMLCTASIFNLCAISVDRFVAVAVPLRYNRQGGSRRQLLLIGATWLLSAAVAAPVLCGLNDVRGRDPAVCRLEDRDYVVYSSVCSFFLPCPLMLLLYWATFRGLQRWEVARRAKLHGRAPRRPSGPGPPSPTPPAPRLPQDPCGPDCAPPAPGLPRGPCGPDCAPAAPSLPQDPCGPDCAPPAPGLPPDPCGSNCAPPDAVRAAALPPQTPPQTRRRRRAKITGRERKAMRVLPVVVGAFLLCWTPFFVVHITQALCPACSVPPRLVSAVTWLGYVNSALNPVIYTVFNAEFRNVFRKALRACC

[10] = biological target: T4, Muscarinic acetylcholine receptor M1 (Homo sapiens) (UniProt P11229); assay: Inhibition of muscarinergic M1 receptor (unknown origin) at 10 uM relative to control
T4 sequence (whole entry): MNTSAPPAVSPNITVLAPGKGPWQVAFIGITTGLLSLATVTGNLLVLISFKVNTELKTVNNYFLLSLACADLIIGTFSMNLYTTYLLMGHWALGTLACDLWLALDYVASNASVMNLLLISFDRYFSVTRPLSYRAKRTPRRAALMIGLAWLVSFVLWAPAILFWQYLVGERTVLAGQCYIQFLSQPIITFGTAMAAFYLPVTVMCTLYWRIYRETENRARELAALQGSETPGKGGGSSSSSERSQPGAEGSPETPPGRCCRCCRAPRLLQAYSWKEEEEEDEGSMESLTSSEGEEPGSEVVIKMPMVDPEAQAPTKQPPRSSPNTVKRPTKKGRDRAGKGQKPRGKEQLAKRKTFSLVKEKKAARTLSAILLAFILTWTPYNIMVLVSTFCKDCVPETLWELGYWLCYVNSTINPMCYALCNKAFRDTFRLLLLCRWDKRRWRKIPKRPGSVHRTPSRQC

[11] = biological target: Histamine H3 receptor (Homo sapiens) (UniProt Q9Y5N1); assay: Inhibition of histamine H3 receptor (unknown origin) at 10 uM relative to control
Chain of Histamine H3 receptor (Homo sapiens) (Q9Y5N1 whole entry): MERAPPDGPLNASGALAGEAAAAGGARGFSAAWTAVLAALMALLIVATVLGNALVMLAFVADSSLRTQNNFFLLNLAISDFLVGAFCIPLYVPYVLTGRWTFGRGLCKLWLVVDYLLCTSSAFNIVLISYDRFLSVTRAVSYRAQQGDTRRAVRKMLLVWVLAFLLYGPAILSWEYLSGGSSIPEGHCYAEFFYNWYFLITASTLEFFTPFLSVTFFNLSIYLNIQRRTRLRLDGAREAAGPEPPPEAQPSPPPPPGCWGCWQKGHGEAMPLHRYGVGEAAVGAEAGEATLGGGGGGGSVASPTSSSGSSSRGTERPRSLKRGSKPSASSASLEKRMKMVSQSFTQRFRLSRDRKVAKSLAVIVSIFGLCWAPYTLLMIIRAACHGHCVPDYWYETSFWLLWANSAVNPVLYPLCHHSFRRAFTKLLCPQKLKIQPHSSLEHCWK

[12] = biological target: 5-hydroxytryptamine receptor 1D (Homo sapiens) (UniProt P28221); assay: Inhibition of 5-HT1D receptor (unknown origin) at 10 uM relative to control
Chain of 5-hydroxytryptamine receptor 1D (Homo sapiens) (P28221 whole entry): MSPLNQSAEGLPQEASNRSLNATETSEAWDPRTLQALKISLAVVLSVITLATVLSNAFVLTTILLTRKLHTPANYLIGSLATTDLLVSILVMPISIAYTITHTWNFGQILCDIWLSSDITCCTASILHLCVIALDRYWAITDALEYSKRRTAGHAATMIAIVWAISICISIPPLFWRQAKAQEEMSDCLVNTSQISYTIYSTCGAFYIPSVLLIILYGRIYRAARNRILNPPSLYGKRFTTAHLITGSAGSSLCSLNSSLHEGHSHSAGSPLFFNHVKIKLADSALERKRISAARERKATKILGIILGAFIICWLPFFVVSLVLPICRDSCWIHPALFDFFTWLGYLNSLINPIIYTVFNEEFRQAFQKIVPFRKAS

[13] = biological target: Sigma non-opioid intracellular receptor 1 (Homo sapiens) (UniProt Q99720); assay: Inhibition of sigma-1 receptor (unknown origin) at 10 uM relative to control
Chain of Sigma non-opioid intracellular receptor 1 (Homo sapiens) (Q99720 whole entry): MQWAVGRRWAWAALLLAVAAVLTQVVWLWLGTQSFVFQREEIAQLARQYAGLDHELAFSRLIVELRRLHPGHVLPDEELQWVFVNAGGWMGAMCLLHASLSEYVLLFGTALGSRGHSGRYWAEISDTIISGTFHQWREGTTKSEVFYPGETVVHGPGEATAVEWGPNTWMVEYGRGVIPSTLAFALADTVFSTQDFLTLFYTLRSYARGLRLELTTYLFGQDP

[14] = biological target: Histamine H2 receptor (Homo sapiens) (UniProt P25021); assay: Inhibition of histamine H2 receptor (unknown origin) at 10 uM relative to control
Chain of Histamine H2 receptor (Homo sapiens) (P25021 whole entry): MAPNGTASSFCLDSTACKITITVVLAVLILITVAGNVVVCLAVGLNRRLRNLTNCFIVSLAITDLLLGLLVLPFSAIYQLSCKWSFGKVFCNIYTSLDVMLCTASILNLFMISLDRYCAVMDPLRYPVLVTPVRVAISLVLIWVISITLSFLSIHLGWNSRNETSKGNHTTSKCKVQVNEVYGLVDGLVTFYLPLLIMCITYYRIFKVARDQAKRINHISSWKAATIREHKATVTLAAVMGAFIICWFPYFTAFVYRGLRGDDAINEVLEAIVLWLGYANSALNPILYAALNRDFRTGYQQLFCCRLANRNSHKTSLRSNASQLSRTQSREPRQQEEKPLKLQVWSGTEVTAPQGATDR

Chain of 5-hydroxytryptamine receptor 5A (Homo sapiens) (P47898 whole entry): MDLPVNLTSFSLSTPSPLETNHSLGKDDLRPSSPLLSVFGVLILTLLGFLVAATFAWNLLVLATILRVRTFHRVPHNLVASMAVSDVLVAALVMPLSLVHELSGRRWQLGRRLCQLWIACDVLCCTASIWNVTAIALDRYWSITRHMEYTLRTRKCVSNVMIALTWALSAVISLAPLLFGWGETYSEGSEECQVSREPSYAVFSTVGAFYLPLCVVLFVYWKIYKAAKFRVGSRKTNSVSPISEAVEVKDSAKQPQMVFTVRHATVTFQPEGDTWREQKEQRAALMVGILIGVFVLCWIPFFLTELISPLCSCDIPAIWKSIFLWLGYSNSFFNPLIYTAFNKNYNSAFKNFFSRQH

| SMILES | inhibition [1] | inhibition [2] | inhibition [3] | ED50 (Rattus norvegicus) | inhibition [4] | inhibition [5] | inhibition [6] | inhibition [7] | inhibition [8] | inhibition [9] | inhibition [10] | inhibition [11] | inhibition [12] | inhibition [13] | inhibition [14] |
| --- | --- | --- | --- | --- | --- | --- | --- | --- | --- | --- | --- | --- | --- | --- | --- |
| Cl.NCc1ccc(OCc2cccc(Cl)c2)cc1 | 44.9% | 52.4% | 16.9% | > 30 mg/kg | 50% | 11.4% | 38.1% | 84.1% | 7.5% | 79.4% | 17.6% | 19.3% | -0.7% | 89.4% | -7.4% |
| Cl.NCc1ccc(OCc2cccc(F)c2)cc1 | – | 44.8% | 9.3% | > 30 mg/kg | 15.2% | 24.8% | 14% | 76.8% | 50.1% | 9.9% | 37.5% | -2.8% | – | 102% | – |
| Cl.NCc1ccc(OCc2cccc(OC(F)(F)F)c2)cc1 | 0.2% | 34.3% | 13.6% | > 30 mg/kg | 3.6% | -3.8% | 33.5% | 45.5% | 50% | 22.1% | – | 21.7% | 12.3% | 96.9% | 4.2% |
| Cl.NCc1ccc(OCc2ccccc2OC(F)(F)F)cc1 | -0.1% | 22% | 26.8% | – | 4.7% | -2.4% | 33.9% | 50.7% | 10.1% | 94.6% | 67.3% | 11.8% | 0.5% | 92.9% | 5.8% |
| Cl.NCc1ccc(OCc2ccc(OC(F)(F)F)cc2)cc1 | -1.8% | 8.9% | 17.5% | > 30 mg/kg | 5.6% | 4.1% | 13.3% | 70.5% | 22.3% | -0.2% | 26.6% | 21.1% | 4.9% | 91.1% | -2.7% |
| Cl.NCc1ccc(OCc2ccccc2)cc1 | 1.2% | 26.9% | 11.3% | > 30 mg/kg | 11.8% | 0.5% | 14.3% | 72.2% | 16% | 27.4% | 28.9% | 11.2% | -3.3% | 97.7% | -4% |
| Cl.NCc1ccc(OCc2ccccc2F)cc1 | -5.2% | 21.3% | 10.2% | > 30 mg/kg | 26.8% | 13.6% | 24.1% | 61.7% | 32.3% | 44% | 42% | -0.4% | – | 102% | 1.6% |
| Cl.NCc1ccc(OCc2ccc(Cl)cc2)cc1 | 36.6% | 50.5% | -3.4% | > 30 mg/kg | 12% | – | 22.6% | 75.7% | 3.7% | 24.7% | 18.8% | 35.3% | 1.6% | 90.6% | 16.8% |
| Cl.NCc1ccc(OCc2ccc(F)cc2)cc1 | 8.5% | 18.1% | 5% | > 30 mg/kg | -2.3% | – | 16.7% | 48.2% | 36% | 19.5% | 18.6% | 35% | 12.7% | 92.7% | 29.7% |
